Measurements taken from ChEMBL document CHEMBL3272084, “Adamantane and protoadamantanealkanamines as potential anti-Parkinson agents” (J Med Chem, 1976).
Active and inactive are the calls of the source. No cut-off for these calls is given here.

Key:
Mus musculus [1] = test: Antiparkinsonian activity in CFW mouse assessed as reversal of reserpine-induced catalepsy at 0.02 mmol/kg, sc measured every 30 mins up to 1.5 hrs; assay type: functional, organism-based
Rattus norvegicus [2] = test: Antiparkinsonian activity in Wistar rat assessed as reversal of reserpine-induced catalepsy at 0.16 mmol/kg, po measured every 30 mins up to 1.5 hrs; assay type: functional, organism-based
Mus musculus [3] = test: Antidepressant activity in CFW mouse assessed as reversal of reserpine-induced hypothermia by measuring temperature index at 0.02 mmol/kg, sc measured every 30 mins up to 1.5 hrs; assay type: functional, organism-based
[4] = (§1) Acute toxicity in po dosed albino CFW mouse assessed as mortality measured over 48 hrs; assay type: organism-based; conditions: albino CFW, in vivo
[5] = (§2) Acute toxicity in ip dosed albino CFW mouse assessed as mortality measured over 48 hrs; assay type: organism-based; conditions: albino CFW, in vivo
Rattus norvegicus [6] = test: Potency index, ratio of compound to amantadine for antiparkinsonian activity in po dosed Wistar rat assessed as reversal of reserpine-induced catalepsy; assay type: functional
Mus musculus [7] = test: Antidepressant activity in CFW mouse assessed as reversal of reserpine-induced hypothermia by measuring temperature index at 0.03 mmol/kg, sc measured every 30 mins up to 1.5 hrs; assay type: functional
How it was run: (§3)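 Groups of five CFW mice received reserpine 4 mg/kg sc. After 2.5 h, rectal temperature was taken. The temperature index (TI) is the sum of the group's mean changes from its mean initial temperature at 30, 60 and 90 min. Scoring: 0 = no effect, 1 = TI 5–10, 2 = TI >10. A run was repeated if the reserpine control TI fell outside −5 to −15.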

Mus musculus [8] = test: as §1; assay type: organism-based; conditions: in vivo, 48 h
Mus musculus [9] = test: as §2; assay type: organism-based; conditions: in vivo, 48 h
Mus musculus [10] = test: Antidepressant activity in CFW mouse assessed as reversal of reserpine-induced hypothermia by measuring temperature index at 0.20 mmol/kg, sc measured every 30 mins up to 1.5 hrs; assay type: functional, organism-based
Mus musculus [11] = test: Antiparkinsonian activity in CFW mouse assessed as reversal of reserpine-induced catalepsy at 0.20 mmol/kg, sc measured every 30 mins up to 1.5 hrs; assay type: functional, organism-based
Rattus norvegicus [12] = test: Antiparkinsonian activity in Wistar rat assessed as reversal of reserpine-induced catalepsy at 0.13 mmol/kg, po measured every 30 mins up to 1.5 hrs; assay type: functional, organism-based
Mus musculus [13] = test: Antiparkinsonian activity in CFW mouse assessed as reversal of reserpine-induced catalepsy at 0.13 mmol/kg, sc measured every 30 mins up to 1.5 hrs; assay type: functional, organism-based
Mus musculus [14] = test: Antidepressant activity in CFW mouse assessed as reversal of reserpine-induced hypothermia by measuring temperature index at 0.13 mmol/kg, sc measured every 30 mins up to 1.5 hrs; assay type: functional, organism-based
Mus musculus [15] = test: Antiparkinsonian activity in CFW mouse assessed as reversal of reserpine-induced catalepsy at 0.07 mmol/kg, sc measured every 30 mins up to 1.5 hrs; assay type: functional, organism-based
How it was run: (§4)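 Groups of five CFW mice were given reserpine 4 mg/kg sc, and catalepsy was assessed 2.5 h later. Reversal was scored 0–5: 0 no effect, 1 marginal, 2 significant, 3 marked, 4 approaching complete, 5 complete reversal.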

Rattus norvegicus [16] = test: Antiparkinsonian activity in Wistar rat assessed as reversal of reserpine-induced catalepsy at 0.14 mmol/kg, po measured every 30 mins up to 1.5 hrs; assay type: functional, organism-based
Mus musculus [17] = test: Antidepressant activity in CFW mouse assessed as reversal of reserpine-induced hypothermia by measuring temperature index at 0.15 mmol/kg, sc measured every 30 mins up to 1.5 hrs; assay type: functional
Mus musculus [18] = test: Antiparkinsonian activity in CFW mouse assessed as reversal of reserpine-induced catalepsy at 0.15 mmol/kg, sc measured every 30 mins up to 1.5 hrs; assay type: functional, organism-based
Mus musculus [19] = test: Antidepressant activity in CFW mouse assessed as reversal of reserpine-induced hypothermia by measuring temperature index at 0.09 mmol/kg, sc measured every 30 mins up to 1.5 hrs; assay type: functional; how it was run: as §3
Mus musculus [20] = test: Antiparkinsonian activity in CFW mouse assessed as reversal of reserpine-induced catalepsy at 0.09 mmol/kg, sc measured every 30 mins up to 1.5 hrs; assay type: functional, organism-based; how it was run: as §4
Rattus norvegicus [21] = test: Antiparkinsonian activity in Wistar rat assessed as reversal of reserpine-induced catalepsy at 0.07 mmol/kg, po measured every 30 mins up to 1.5 hrs; assay type: functional, organism-based
Mus musculus [22] = test: Antidepressant activity in CFW mouse assessed as reversal of reserpine-induced hypothermia by measuring temperature index at 0.16 mmol/kg, sc measured every 30 mins up to 1.5 hrs; assay type: functional
Mus musculus [23] = test: Antiparkinsonian activity in CFW mouse assessed as reversal of reserpine-induced catalepsy at 0.16 mmol/kg, sc measured every 30 mins up to 1.5 hrs; assay type: functional, organism-based
Mus musculus [24] = test: Antidepressant activity in CFW mouse assessed as reversal of reserpine-induced hypothermia by measuring temperature index at 0.17 mmol/kg, sc measured every 30 mins up to 1.5 hrs; assay type: functional
Mus musculus [25] = test: Antiparkinsonian activity in CFW mouse assessed as reversal of reserpine-induced catalepsy at 0.17 mmol/kg, sc measured every 30 mins up to 1.5 hrs; assay type: functional, organism-based

CNCC12CC3CC(CC(C3)C1Cl)C2.Cl (centres undefined)
Activity (Mus musculus [1]): inactive | Activity (Rattus norvegicus [2]): Active | Activity (Mus musculus [3]): inactive | LD50 at 48 h [4]: 1200 µmol/kg | LD50 at 48 h [5]: 600 µmol/kg | Ratio (Rattus norvegicus [6]): 2

Cl.c1ccc(CCNC2CC3CC4CC(C3)C2C4)cc1 (stereo in doubt; 13)
Activity (Mus musculus [7]): 5 | LD50 (Mus musculus [8]): 0.5 mmol/kg | LD50 (Mus musculus [9]): 0.2 mmol/kg

CNC1CC2CC3CC(C2)C1C3.Cl (centres undefined)
Activity (Mus musculus [10]): inactive | LD50 at 48 h [4]: 2000 µmol/kg | Activity (Mus musculus [11]): Active | LD50 at 48 h [5]: 700 µmol/kg

CN(C)CC12CC3CC(CC(C3)C1Br)C2.Cl (centres undefined)
Activity (Rattus norvegicus [12]): Active | Activity (Mus musculus [13]): inactive | LD50 at 48 h [4]: 1300 µmol/kg | Activity (Mus musculus [14]): inactive | LD50 at 48 h [5]: 500 µmol/kg

c1ccc(CCNC2CC3CC4CC(C3)C2C4)cc1 (stereo in doubt; 13)
Activity (Mus musculus [15]): inactive | Activity (Rattus norvegicus [16]): Active

CN1CCN(CC23CC4CC(CC(C4)C2O)C3)CC1.Cl (centres undefined)
LD50 at 48 h [4]: 1200 µmol/kg | Activity (Mus musculus [17]): 5 | LD50 at 48 h [5]: 900 µmol/kg | Activity (Mus musculus [18]): inactive

Cl.c1ccc(CCNC2CC3CC4CC(C3)C2C4)cc1 (stereo in doubt; 12)
Activity (Mus musculus [19]): 5 | LD50 at 48 h [4]: 1000 µmol/kg | LD50 at 48 h [5]: 300 µmol/kg

Cl.c1ccc(CNC2CC3CC4CC(C3)C2C4)cc1 (centres undefined)
Activity (Mus musculus [19]): >10 | Activity (Mus musculus [20]): Active | LD50 at 48 h [4]: 700 µmol/kg | Activity (Rattus norvegicus [21]): Active | LD50 at 48 h [5]: 500 µmol/kg

Cl.Clc1ccc(CNC2CC3CC4CC(C3)C2C4)cc1 (centres undefined)
LD50 at 48 h [4]: 1900 µmol/kg | Activity (Mus musculus [22]): 5 | Activity (Mus musculus [23]): inactive | LD50 at 48 h [5]: 600 µmol/kg

CNCC12CC3CC(CC(C3)C1Br)C2.Cl (centres undefined)
Activity (Rattus norvegicus [16]): Active | Activity (Mus musculus [24]): 5 | LD50 at 48 h [4]: 1000 µmol/kg | LD50 at 48 h [5]: 1000 µmol/kg | Activity (Mus musculus [25]): Active | Ratio (Rattus norvegicus [6]): 2

c1ccc(CCNC2CC3CC4CC(C3)C2C4)cc1 (stereo in doubt; 12)
Activity (Rattus norvegicus [16]): inactive | Activity (Mus musculus [20]): Active
